A short description of data set [1]: Retention time of the compound using 0.1% TFA in water and 0.1% TFA in acetonitrile-water (80:20 v/v) as eluents by RP-HPLC analysis. It counts as physicochemical. The method, boiled down:
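Analytical RP-HPLC. Eluent A was 0.1% TFA in water and eluent B was 0.1% TFA in acetonitrile-water (80:20, v/v). Gradient: 0% B held to 5 min, then to 90% B at 50 min. Flow 1 mL/min, detection at 220 nm. The column was a Phenomenex Aeris Peptide XB-C18 (250×4.6 mm, 3.6 μm) or a Nucleosil C18 (5 μm, 100 Å, 250×4.6 mm), depending on the conjugate series.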

Data set [2] can be described thus: Drug uptake in human HT-29 cells at 100 uM incubated for 3 hrs by flow cytometry. Conditions: ht-29, 3 h; call rule not given here. It counts as ADME, cell-based. The essentials:
(§1)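 HT-29 cells were exposed to 100 µM conjugate for 3 h. Flow cytometry recorded the percentage of Dau-positive cells and the mean fluorescence intensity, in duplicate.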
(Flow cytometry measures light scatter and fluorescence of single cells or particles in a stream.)

In data set [3] the test system is HT-29. Nature of the data set: Cytostatic activity against human HT-29 cells preincubated for 24 hrs under serum free condition followed by compound washout and further incubation for 48 hrs in presence of serum by MTT assay. The data set is classed as functional, cell-based. The method, boiled down:
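HT-29 cells were exposed to the compound for 24 h, washed, and kept a further 48 h. Viability was read by MTT. Absorbances were normalized to untreated controls and fitted by nonlinear regression to dose-response curves to give IC50.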
In general terms: Tetrazolium dyes change colour on reduction, which living cells bring about.

The subject of data set [4] is HT-29. Nature of the data set: Cytotoxicity against human HT-29 cells assessed as reduction in cell viability by measuring decrease in fluorescence intensity at 100 uM incubated for 3 hrs by flow cytometry. The data set is classed as cell-based. Conditions: ht-29, 3 h.
Data set [5] in a line: Drug uptake in human HT-29 cells assessed as increase in fluorescence intensity at 6.25 to 100 uM incubated for 3 hrs by flow cytometry. It counts as ADME, cell-based. The settings on record: ht-29, 3 h. The method, boiled down:
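HT-29 cells were incubated for 3 h with conjugates at 6.25–100 µM. Cellular uptake of Dau fluorescence was measured by flow cytometry, in duplicate.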

Data set [6] can be described thus: Stability in serum free medium at 30 uM incubated for 3 hrs by LC/MS analysis. The method, boiled down: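 Conjugates (30 μM) were incubated at 37 °C in serum-free medium. Samples were taken at 0 and 3 h, quenched with acetic acid, lyophilised, desalted on C18 spin columns and analysed by LC-MS.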
Data set [7] is described as follows: Stability in 2.5% fetal bovine serum containing medium at 30 uM measured after 24 hrs by LC/MS analysis. It counts as ADME, cell-free, Bos taurus. Conditions: cattle. The method, boiled down: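 Conjugates (30 μM) were incubated at 37 °C in medium containing 2.5% FBS. Samples were taken at 0, 3, 6 and 24 h, quenched with acetic acid, lyophilised, desalted on C18 spin columns and analysed by LC-MS. Cleavage products were identified by mass.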

Data set [8] can be described thus: Drug metabolism in rat liver lysosomes homogenate assessed as Dau-containing metabolite formation at 0.05 ug/ul after 24 hrs by LC-MS analysis. Conditions: tissue homogenate. It counts as ADME, subcellular, Lysosome. The method, boiled down: (§2)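 Conjugates and rat liver lysosomal homogenate were each used at 0.05 µg/µL. Samples were taken at 0, 1, 3, 6 and 24 h. Metabolites were identified by LC-MS on a C18 column with a formic acid/acetonitrile gradient.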

Data set [9] can be described thus: Solubility of compound. The data set is classed as physicochemical.
Data set [10] can be described thus: Drug metabolism in rat liver lysosomes homogenate assessed as increase in Dau = Aoa-Leu-OH metabolite formation at 0.05 ug/ul after 1 hr by LC-MS analysis. The data set is classed as ADME, subcellular, Lysosome. Conditions: tissue homogenate. The essentials:
as §2

A short description of data set [11]: Drug uptake in human HT-29 cells at 100 uM incubated for 3 hrs by flow cytometry relative to control. The settings on record: ht-29, 3 h. The data set is classed as ADME, cell-based. The essentials:
as §1

The nature of data set [12]: Drug uptake in human HT-29 cells assessed as increase in fluorescence intensity at 25 uM incubated for 3 hrs by flow cytometry. The data set is classed as ADME, cell-based. Conditions: ht-29, 3 h.

Where a SMILES comes first, the peptide text is derived from it. [ ]: non-standard residue; d: D form. The star is where a group is joined. X1 = COc1cccc2c1C(=O)c1c(O)c3c(c(O)c1C2=O)C[C@@](O)(/C(C)=N/OCC(=O)*)C[C@@H]3O[C@H]1C[C@H](N)[C@H](O)[C@H](C)O1; Phe(4-Cl) = N[C@@H](Cc1ccc(Cl)cc1)C(=O)O

Take `COc1cccc2c1C(=O)c1c(O)c3c(c(O)c1C2=O)C[C@@](O)(/C(C)=N/OCC(=O)N[C@@H](CC(C)C)C(=O)N[C@@H](CCCNC(=N)N)C(=O)N[C@@H](CCCNC(=N)N)C(=O)N[C@@H](Cc1ccc(O)cc1)C(=O)N[C@H](C(=O)N[C@@H](Cc1cnc[nH]1)C(=O)N[C@@H](C)C(=O)NCC(=O)N[C@@H](Cc1ccc(O)cc1)C(=O)N[C@@H](C)C(=O)N[C@H](C(N)=O)[C@@H](C)O)C(C)C)C[C@@H]3O[C@H]1C[C@H](N)[C@H](O)[C@H](C)O1` (X1-LRRYVHAGYAT-NH2): the Retention time in data set [1] is 27.2 to 29.9 min. Moreover, in data set [2], the Drug uptake result was “Active”. Further, the IC50 in the data set with HT-29 [3] is over 100 µM.

For `COc1cccc2c1C(=O)c1c(O)c3c(c(O)c1C2=O)C[C@@](O)(/C(C)=N/OCC(=O)N[C@@H](CC(C)C)C(=O)N[C@@H](CCCNC(=N)N)C(=O)N[C@@H](CCCNC(=N)N)C(=O)N[C@@H](Cc1ccc(O)cc1)C(=O)N[C@H](C(=O)N[C@@H](Cc1cnc[nH]1)C(=O)N[C@@H](CC(C)C)C(=O)N[C@@H](Cc1ccc(Cl)cc1)C(=O)N[C@@H](Cc1ccc(O)cc1)C(=O)N[C@@H](C)C(=O)N[C@H](C(N)=O)[C@@H](C)O)C(C)C)C[C@@H]3O[C@H]1C[C@H](N)[C@H](O)[C@H](C)O1` (X1-LRRYVHL[Phe(4-Cl)]YAT-NH2), the Retention time in data set [1] lay within 31.3 to 34 min. Moreover, the Activity entry in the data set on HT-29 [4] is “Toxic”. Also, the Drug uptake entry in [5] is listed as “Active”. The IC50 in the data set with HT-29 [3] was 3.6 µM. Besides, the Stability entry in data set [6] and in data set [7] was “Stable” throughout. Besides, the Drug metabolism result in data set [8] and in [10] was “Metabolite_Detected” throughout. In data set [9], the solubility entry was “Soluble”.

Turning to `COc1cccc2c1C(=O)c1c(O)c3c(c(O)c1C2=O)C[C@@](O)(/C(C)=N/OCC(=O)N[C@@H](CC(C)C)C(=O)N[C@@H](CCCNC(=N)N)C(=O)N[C@@H](CCCNC(=N)N)C(=O)N[C@@H](Cc1ccc(O)cc1)C(=O)N[C@@H](C)C(=O)N[C@@H](Cc1cnc[nH]1)C(=O)N[C@@H](CC(C)C)C(=O)NCC(=O)N[C@@H](Cc1ccc(O)cc1)C(=O)N[C@@H](C)C(=O)N[C@H](C(N)=O)[C@@H](C)O)C[C@@H]3O[C@H]1C[C@H](N)[C@H](O)[C@H](C)O1` (X1-LRRYAHLGYAT-NH2), the Retention time in [1] fell in the range of 27.7 to 30.4 min. In addition, the Drug uptake entry in data set [2] is “Active”. Moreover, in the data set with HT-29 [3], the IC50 was over 100 µM.

`COc1cccc2c1C(=O)c1c(O)c3c(c(O)c1C2=O)C[C@@](O)(/C(C)=N/OCC(=O)N[C@@H](CC(C)C)C(=O)N[C@@H](CCCNC(=N)N)C(=O)N[C@@H](CCCNC(=N)N)C(=O)N[C@@H](Cc1ccc(O)cc1)C(=O)N[C@H](C(=O)N[C@@H](Cc1cnc[nH]1)C(=O)N[C@@H](CC(C)C)C(=O)N[C@@H](C)C(=O)N[C@@H](Cc1ccc(O)cc1)C(=O)N[C@@H](C)C(=O)N[C@H](C(N)=O)[C@@H](C)O)C(C)C)C[C@@H]3O[C@H]1C[C@H](N)[C@H](O)[C@H](C)O1` (X1-LRRYVHLAYAT-NH2): the Retention time in [1] fell in the range of 28.6 to 31.3 min. Also, the figures for the Drug uptake in [11] and in [12] were 80% and “Active”, respectively. In addition, in the data set with HT-29 [3], the IC50 lay within 24.1 to 27.9 µM. Moreover, the Stability result in data set [6] and in data set [7] was “Stable” in each case.

Compound `COc1cccc2c1C(=O)c1c(O)c3c(c(O)c1C2=O)C[C@@](O)(/C(C)=N/OCC(=O)N[C@@H](CC(C)C)C(=O)N[C@@H](CCCNC(=N)N)C(=O)N[C@@H](CCCNC(=N)N)C(=O)N[C@@H](Cc1ccc(O)cc1)C(=O)N[C@H](C(=O)N[C@@H](Cc1cnc[nH]1)C(=O)N[C@@H](CC(C)C)C(=O)NCC(=O)N[C@@H](C)C(=O)N[C@@H](C)C(=O)N[C@H](C(N)=O)[C@@H](C)O)C(C)C)C[C@@H]3O[C@H]1C[C@H](N)[C@H](O)[C@H](C)O1` (X1-LRRYVHLGAAT-NH2) returned a Retention time in data set [1] of 27.4 to 30.1 min. The Drug uptake result in data set [2] is “Active”. Further, the IC50 in the data set on HT-29 [3] was over 100 µM.

`COc1cccc2c1C(=O)c1c(O)c3c(c(O)c1C2=O)C[C@@](O)(/C(C)=N/OCC(=O)N[C@@H](CC(C)C)C(=O)N[C@@H](CCCNC(=N)N)C(=O)N[C@@H](CCCNC(=N)N)C(=O)N[C@@H](Cc1ccc(O)cc1)C(=O)N[C@H](C(=O)N[C@@H](C)C(=O)N[C@@H](CC(C)C)C(=O)NCC(=O)N[C@@H](Cc1ccc(O)cc1)C(=O)N[C@@H](C)C(=O)N[C@H](C(N)=O)[C@@H](C)O)C(C)C)C[C@@H]3O[C@H]1C[C@H](N)[C@H](O)[C@H](C)O1` (X1-LRRYVALGYAT-NH2): the Retention time in [1] was in the range of 29 to 31.7 min. Moreover, in data set [2], the Drug uptake result is listed as “Active”. For the same compound, the IC50 in the data set with HT-29 [3] is 36.8 µM.

With `COc1cccc2c1C(=O)c1c(O)c3c(c(O)c1C2=O)C[C@@](O)(/C(C)=N/OCC(=O)N[C@@H](CC(C)C)C(=O)N[C@@H](CCCNC(=N)N)C(=O)N[C@@H](CCCNC(=N)N)C(=O)N[C@@H](Cc1ccc(O)cc1)C(=O)N[C@H](C(=O)N[C@@H](Cc1cnc[nH]1)C(=O)N[C@@H](CC(C)C)C(=O)N[C@@H](Cc1ccccc1)C(=O)N[C@@H](Cc1ccc(O)cc1)C(=O)N[C@@H](CC(C)C)C(=O)N[C@H](C(N)=O)[C@@H](C)O)C(C)C)C[C@@H]3O[C@H]1C[C@H](N)[C@H](O)[C@H](C)O1` (X1-LRRYVHLFYLT-NH2), the Retention time in [1] lay in the range of 30.7 to 32.3 min. Also, in data set [5], the Drug uptake result is given as “Active”. Besides, the IC50 in the data set on HT-29 [3] was 3.2 µM. The Stability entry in data set [6] and in data set [7] was “Stable” in each case. The Drug metabolism result in [8] and in [10] was “Metabolite_Detected” in each case. Moreover, the solubility entry in data set [9] was “Soluble”.

As for `COc1cccc2c1C(=O)c1c(O)c3c(c(O)c1C2=O)C[C@@](O)(/C(C)=N/OCC(=O)N[C@@H](CC(C)C)C(=O)N[C@@H](CCCNC(=N)N)C(=O)N[C@@H](CCCNC(=N)N)C(=O)N[C@@H](Cc1ccc(O)cc1)C(=O)N[C@H](C(=O)N[C@@H](Cc1cnc[nH]1)C(=O)N[C@@H](CC(C)C)C(=O)NCC(=O)N[C@@H](Cc1ccc(O)cc1)C(=O)N[C@@H](C)C(=O)N[C@@H](C)C(N)=O)C(C)C)C[C@@H]3O[C@H]1C[C@H](N)[C@H](O)[C@H](C)O1` (X1-LRRYVHLGYAA-NH2), the Retention time in data set [1] lay within 28 to 30.7 min. In data set [2], the Drug uptake entry is recorded as “Active”. For the same compound, the IC50 with HT-29 [3] amounted to 70.9 µM.

Regarding `COc1cccc2c1C(=O)c1c(O)c3c(c(O)c1C2=O)C[C@@](O)(/C(C)=N/OCC(=O)N[C@@H](CC(C)C)C(=O)N[C@@H](CCCNC(=N)N)C(=O)N[C@@H](CCCNC(=N)N)C(=O)N[C@@H](Cc1ccc(O)cc1)C(=O)N[C@H](C(=O)N[C@@H](Cc1cnc[nH]1)C(=O)N[C@@H](CC(C)C)C(=O)N[C@@H](Cc1ccccc1)C(=O)N[C@@H](Cc1ccc(O)cc1)C(=O)N[C@@H](CCCCN)C(=O)N[C@H](C(N)=O)[C@@H](C)O)C(C)C)C[C@@H]3O[C@H]1C[C@H](N)[C@H](O)[C@H](C)O1` (X1-LRRYVHLFYKT-NH2), in data set [1], the Retention time was in the range of 30.5 to 32 min. For the same compound, in the data set with HT-29 [3], the IC50 is 11.5 µM.

Usually IC50 stands for the concentration that gives 50% inhibition.
